Results published in ChEMBL document CHEMBL3399918, “In vitro radical scavenging and cytotoxic activities of novel hybrid selenocarbamates” (Bioorg Med Chem, 2015).

Legend:
MCF7 = assay: Cytotoxicity against human MCF7 cells after 72 hrs by MTT assay; type: functional; conditions: MCF7, 72 h; for CC50: read-out: LC50 (the source's name)
Procedure, shortened: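 MCF-7 cells grown in EMEM with 10% foetal calf serum, 2 mM L-glutamine, 100 units/mL penicillin, 100 µg/mL streptomycin. Exposed to five concentrations between 0.01 and 100 μM for 72 h, 37 °C, humidified 5% CO2; MTT read-out. GI50, TGI, LC50 relative to untreated controls; ≥3 independent experiments in quadruplicate.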

HT-29 = assay: Cytotoxicity against human HT-29 cells after 72 hrs by MTT assay; type: functional; conditions: HT-29, 72 h
Procedure, shortened: (§1)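 CCRF-CEM, HT-29, PC-3 and HTB-54 cells grown in RPMI 1640 with 10% foetal calf serum, 2 mM L-glutamine, penicillin/streptomycin, 10 mM HEPES (pH 7.4). Five concentrations, 0.01–100 μM, 72 h at 37 °C, 5% CO2; MTT read-out. GI50, TGI and LC50 versus untreated controls; at least 3 independent experiments in quadruplicate.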

CCRF-CEM = assay: Cytotoxicity against human CCRF-CEM cells after 72 hrs by MTT assay; type: functional; procedure, shortened: as §1
[1] = Cytotoxicity against human PC3 cells after 72 hrs by MTT assay; type: functional; conditions: PC-3, 72 h; procedure, shortened: as §1
[2] = Cytotoxicity against human HTB-54 cells after 72 hrs by MTT assay; type: functional; conditions: HTB-54, 72 h; for CC50: read-out: LC50 (the source's name); procedure, shortened: as §1
[3] = Cytotoxicity against human 184B5 cells after 72 hrs by MTT assay; type: cell-based; conditions: for GI50 at 72 h: 184B5 cells; for LC50 / TGI: 184b5, 72 h
Procedure, shortened: (§2)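 Non-malignant lines: 184B5 (normal breast) in Hams F-12/DMEM (50:50) with published supplements; BEAS-2B (bronchial epithelium) in Hams F-12/DMEM (50:50) with 10% foetal calf serum, 2 mM L-glutamine, penicillin/streptomycin. Compounds at five concentrations, 0.01–100 μM, 72 h, 37 °C, 5% CO2; MTT read-out. GI50, TGI, LC50 relative to untreated controls; ≥3 independent experiments in quadruplicate.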

[4] = Cytotoxicity against human BEAS2B cells after 72 hrs by MTT assay; type: cell-based, BEAS-2B; conditions: for GI50 at 72 h: BEAS2B cells; for LC50 / TGI: beas-2b, 72 h; procedure, shortened: as §2
[5] = Antioxidant activity assessed as DPPH radical scavenging activity at 0.5 mg/ml after 180 mins; type: physicochemical; conditions: 3 h
Procedure, shortened: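 Compounds in absolute ethanol, serially diluted from 1 mg/mL, mixed 1:1 with […] in ethanol. Final range 0.016–0.5 mg/mL, 6 concentrations. Incubated at 37 °C in the dark, with decolourisation followed at 517 nm at several time intervals. % scavenged = (A vehicle control − A sample)/A control × 100. Quadruplicate; mean ± SD.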

[6] = Antioxidant activity assessed as ABTS radical scavenging activity at 0.1 mg/ml after 6 mins; type: physicochemical; conditions: 0.1 h
Procedure, shortened: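 Diluted with 50% ethanol to A741 0.700 ± 0.02. A741 decrease read after 6 min against a 50% ethanol blank. % scavenged relative to a vehicle-plus-radical control. Quadruplicate.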

[7] = Antioxidant activity assessed as ABTS radical scavenging activity by measuring Trolox equivalent antioxidant capacity after 6 mins; type: physicochemical; conditions: 0.1 h
Procedure, shortened: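 ABTS dissolved in deionized water at 1 mg/mL, oxidised to radical cation with potassium persulfate (2.45 mM final), kept overnight at room temperature in dark, then diluted with 50% ethanol to A741 = 0.700 ± 0.02. Compound (1 mg/mL ethanol stock) added 1:10 (0.1 mg/mL); A741 decrease read after 6 min against 50% ethanol blank. Trolox positive control; quadruplicate; TEAC from calibration curve.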

Structure (SMILES)	GI50 (MCF7)	TGI (MCF7)	CC50 (MCF7)	GI50 (HT-29)	LC50 (HT-29)	TGI (HT-29)	GI50 (CCRF-CEM)	LC50 (CCRF-CEM)	TGI (CCRF-CEM)	GI50 [1]	LC50 (concentration causing 50% net cell kill) [1]	TGI [1]	GI50 [2]	TGI [2]	CC50 [2]	GI50 at 72 h [3]	LC50 [3]	TGI [3]	GI50 at 72 h [4]	LC50 [4]	other results
C=CCOC(=O)Nc1ccc([Se][Se]c2ccc(NC(=O)OCC=C)cc2)cc1	20.8 µM	47.2 µM	73.6 µM	25.9 µM	79.5 µM	52.7 µM	4.6 µM	46.9 µM	8.7 µM	25 µM	74.7 µM	49.9 µM	29.8 µM	56.6 µM	83.3 µM	6.4 µM	60.4 µM	21.5 µM	14.3 µM	71.4 µM	TGI [4]: 42.9 µM; inhibition (INH) [5]: 30%; inhibition (INH) [6]: 10.9%; Activity [7]: 5.5 µg/µL
N#C[Se]c1ccc(NC(=O)OCc2ccccc2)cc1	8.7 µM	38.8 µM	68.9 µM	13.3 µM	69.1 µM	41.2 µM	23.2 µM	73.7 µM	48.4 µM	3.7 µM	62.5 µM	27.8 µM	27.6 µM	50.8 µM	74 µM	5 µM	60.7 µM	21.9 µM	0.1 µM	66.6 µM	TGI [4]: 34.4 µM; inhibition (INH) [5]: 3.7%; Activity [7]: 6.74 µg/µL
N#C[Se]c1ccc(NC(=O)Oc2ccccc2)cc1	4 µM	35.9 µM	67.8 µM	11.7 µM	71.7 µM	41.7 µM	22.9 µM	73.2 µM	48 µM	9.1 µM	68 µM	37.5 µM	26.2 µM	50.2 µM	74.4 µM	0.4 µM	61.2 µM	22.7 µM	8.9 µM	69.3 µM	TGI [4]: 38.2 µM; inhibition (INH) [5]: 19.3%; inhibition (INH) [6]: > 25%; Activity [7]: 29 µg/µL
CC(C)COC(=O)Nc1ccc([Se]C#N)cc1	18.1 µM	45.5 µM	73 µM	8.1 µM	63.7 µM	31.3 µM	9.3 µM	68.7 µM	38.3 µM	21.6 µM	73 µM	47.3 µM	27.1 µM	51.2 µM	75.4 µM	5.8 µM	60.9 µM	21.6 µM	26.9 µM	72.1 µM	TGI [4]: 49.5 µM; inhibition (INH) [5]: 27.1%; Activity [7]: 5.09 µg/µL
CCCCOC(=O)Nc1ccc([Se]C#N)cc1	6.6 µM	20.2 µM	59.7 µM	8.1 µM	63.7 µM	31.3 µM	6.5 µM	63.5 µM	27.9 µM	12.4 µM	69.3 µM	40.8 µM	17.2 µM	43.4 µM	69.5 µM	5.3 µM	56.8 µM	14.5 µM	5 µM	54.5 µM	TGI [4]: 12.2 µM; inhibition (INH) [5]: 6.6%; inhibition (INH) [6]: 12.6%; Activity [7]: 6.77 µg/µL
N#C[Se]c1ccc(NC(=O)OCC2c3ccccc3-c3ccccc32)cc1	7.6 µM	34.6 µM	67 µM	15.5 µM	70.2 µM	42.8 µM	7.5 µM	66.7 µM	34.2 µM	2 µM	70 µM	34.3 µM	23.8 µM	48.4 µM	73 µM	5.5 µM	62.5 µM	25.8 µM	7.9 µM	68.2 µM	TGI [4]: 38.4 µM; inhibition (INH) [5]: > 25%; Activity [7]: 7.02 µg/µL
N#C[Se]c1ccc(NC(=O)Oc2ccc(F)cc2)cc1	8.3 µM	33.3 µM	65.7 µM	8.8 µM	66.5 µM	37.6 µM	12.6 µM	71.1 µM	41.9 µM	11.8 µM	69 µM	40.4 µM	25 µM	48.4 µM	71.9 µM	6.9 µM	64.4 µM	29.5 µM	19.8 µM	71.4 µM	TGI [4]: 45.6 µM; inhibition (INH) [6]: > 25%; Activity [7]: 20.8 µg/µL
N#C[Se]c1ccc(NC(=O)Oc2ccc(Cl)cc2)cc1	6 µM	26.3 µM	63.6 µM	11.8 µM	68.7 µM	40.3 µM	18.3 µM	71.8 µM	45.1 µM	6.4 µM	57.9 µM	18.7 µM	13.8 µM	41.4 µM	69 µM	5.6 µM	59.8 µM	19.9 µM	9.3 µM	68.7 µM	TGI [4]: 38 µM; inhibition (INH) [6]: > 25%; Activity [7]: 37.6 µg/µL
